MIN6 prolif = induces beta-cell replication in MIN6 cells; 0.29% of 330,000 active; proliferation, % at 10 µM; AID 2380; MIN6 cells proliferation, ATPlite luminescence, 48 h; cells starved in 0.2% serum; 100% = growth in 10% serum;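 active = compounds whose signal lies at least 3.5 SD above the mean of all wells on their plate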
Granule exo inh = blocks lytic granule exocytosis. TALL-104 LAMP-1 surface exposure, flow cytometry; cells stimulated with thapsigargin and PMA. inhibition, % at 10 µM. 0.66% of 360,000 active. AID 651702;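 active = inhibition above about 55%, limit read from the data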
iPSC survival up = enhancers of human iPSC single-cell survival; hiPSC single-cell survival, ATPlite luminescence; 100% = ROCK inhibitor wells, 0% = DMSO; survival enhancement, % at 20 µM; 0.044% of 360,000 active; AID 602274; in the data active = survival enhancement above about 18%;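 note: cells exposed to compounds for 16 hours before the ATP read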
Apaf-1 inh = blocks human Apaf-1 apoptosome activity. inhibition, % at 20 µM. O14727. 0.71% of 330,000 active. reconstituted apoptosome caspase-3 activity, DEVD-Rh110 fluorescence. AID 489030; active = inhibition of at least 40% at 20 µM
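detection = Rh110 fluorescence intensity | test system = biochemical Apaf-1 apoptosome reconstitution | also added = cytochrome c and DEVD-Rh110 substrate | schedule = 30 min plus 50 min, RT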
MPTP block = blocks calcium-induced mitochondrial swelling | isolated mouse mitochondria, Ca2+ swelling absorbance, 30 min | inhibition, % at 10 µM | 1.4% of 360,000 active | AID 602449;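 active = inhibition of 50% or more, scaled per plate between neutral and stimulator controls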
UBC13 inh = inhibitors of human UBC13 polyubiquitin chain formation. TR-FRET. inhibition, % at 20 µM. 0.47% of 330,000 active. AID 485273; in the data active = inhibition above about 45%, passing the limit was not always enough
Target sequence (P61088 whole entry, looked up): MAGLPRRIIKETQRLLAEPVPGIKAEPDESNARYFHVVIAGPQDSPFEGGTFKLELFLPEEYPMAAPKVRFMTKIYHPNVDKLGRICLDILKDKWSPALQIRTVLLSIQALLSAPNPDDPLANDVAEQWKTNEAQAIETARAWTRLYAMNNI
Exocytosis CP01 = blocks lytic granule exocytosis | shares compounds with Granule exo inh | 11% of 1,500 active | inhibition, % at 10 µM | TALL-104 cells, LAMP-1 externalization, flow cytometry; stimulated with PMA plus thapsigargin; in the data active = inhibition above about 60%
Each line names hits and unclear results; the compound was inactive in the other large screens (follow-up assays come after a bar, where shown). This is a sample that favours compounds with a hit; in the whole collection about 3% have one here.

CCc1ccc(N(C(C)=O)C2C=CS(=O)(=O)C2)cc1 (stereo not drawn)	Granule exo inh 75 | Exocytosis CP01 inactive
COc1ccc(-c2cc(NC(C)=O)c3ncc(-c4ccccc4)n3c2)c(OC)c1	Granule exo inh 94 (no result: MIN6 prolif, Apaf-1 inh, UBC13 inh) | Exocytosis CP01 96
O=C(NCC1CCCCC1)c1cccc(-c2ccc(O)cc2)c1	Granule exo inh 59 | Exocytosis CP01 inactive
CC(C)(C)c1ccc(C(O)c2ncc(-c3ccccc3F)[nH]2)cc1 (stereo not drawn)	none (no result: MIN6 prolif, Apaf-1 inh, UBC13 inh)
O=C(CCN1CCc2ccccc2CC1)c1ccc2c(c1)OCCO2	Granule exo inh 101 | Exocytosis CP01 78
C#CCOCCOCCOCCNc1nc(N2CCN(C(=O)[C@H]([C@@H](C)CC)n3cc(CCC(=O)O)nn3)CC2)nc(N2CCN(C(=O)[C@H](CCCCN)n3cc(CCC(=O)O)nn3)CC2)n1	none (no result: MIN6 prolif, Apaf-1 inh, UBC13 inh)
CN(C)CCC(Oc1ccccc1OCc1ccccc1)c1ccccc1 (stereo not drawn)	Granule exo inh 56 | Exocytosis CP01 inactive
COc1ccc(NC(=O)c2cc([N+](=O)[O-])ccc2N2CCCCC2)cc1	Granule exo inh 68 | Exocytosis CP01 inactive
O=C(NNC(=S)Nc1ccc(Br)cc1)c1ccc(N2CCOCC2)c([N+](=O)[O-])c1	none
C=CCOc1ccccc1CN1CCN(CCc2ccccc2)C(CCO)C1 (stereo not drawn)	Granule exo inh 58 | Exocytosis CP01 inactive
CC(=O)c1cc(NC(=O)c2ccc(C)cc2)c(=O)oc1C	none
CCOc1ccccc1Nc1cc(C)nc2ccc(C)cc12	Granule exo inh 81 | Exocytosis CP01 inactive
COc1cccc(-c2cnc3c(NC(C)=O)cc(-c4ccccc4OC)cn23)c1	Granule exo inh 76 (no result: MIN6 prolif, Apaf-1 inh, UBC13 inh) | Exocytosis CP01 94
CCn1cnnc1SCC(=O)Nc1ccccc1C(=O)NC1CC1	none
COc1ccc(Cl)cc1N(C(=O)c1ccco1)C(C(=O)NC1CCCC1)c1ccco1 (stereo not drawn)	Granule exo inh 64 | Exocytosis CP01 inactive
COc1ccccc1NC(=O)CCC(=O)OCC(=O)c1ccc(C)c([N+](=O)[O-])c1	none
C#CCOCCOCCOCCNc1nc(N2CCN(C(=O)[C@H](CCCCN)n3cc(CCC(=O)O)nn3)CC2)nc(N2CCN(C(=O)[C@H](Cc3ccc(O)cc3)n3cc(CCO)nn3)CC2)n1	none (no result: MIN6 prolif, Apaf-1 inh, UBC13 inh)
COc1ccc(NC(=O)C2C(c3ccccc3)C2(Cl)Cl)c(OC)c1 (stereo not drawn)	Granule exo inh 66 | Exocytosis CP01 inactive
CCCCCCOC(=O)c1ccc(N)cc1	none
COC(=O)CCS(=O)(=O)c1nc(-c2ccccc2)cc(C(F)(F)F)n1	Granule exo inh 87 | Exocytosis CP01 inactive
COc1ccccc1NC(=O)C1(c2ccccc2)CCCC1	Granule exo inh 85 | Exocytosis CP01 inactive
Cc1ccc(Nc2cc(C)c(O)c(C)c2)cc1	Granule exo inh 67 | Exocytosis CP01 inactive
COCC(=O)N[C@H]1CC[C@@H](CC(=O)OC)O[C@@H]1CO	none (no result: MIN6 prolif, iPSC survival up, Apaf-1 inh, UBC13 inh)
CCCn1c(N)c(N2CCCCC2)c(=O)n(CC(=O)Nc2cccc(S(=O)(=O)N(C)C)c2)c1=O	none
COc1ccc(OC)c(Nc2cc(C)nc3ccc(C)cc23)c1	Granule exo inh 56 | Exocytosis CP01 inactive
CCN(CC)CCCC(C)NC(=O)c1c(NC(=O)c2ccccc2)sc2c1CCCC2 (stereo not drawn)	Granule exo inh 78 | Exocytosis CP01 inactive
COc1ccccc1NC(=S)NCc1cccnc1	none
CCc1ccc(NC(=O)NCC2CCN(Cc3cccc(Cl)c3)CC2)cc1	Granule exo inh 61 | Exocytosis CP01 inactive
O=C(C1CC=CCC1)N1CCCCCC1 (stereo not drawn)	none (no result: MIN6 prolif, Apaf-1 inh, UBC13 inh)
c1ccc(OCC2CCNCC2)nc1	none
Cc1ccc(C)c(CN2CCC(CNC(=O)Nc3ccc(F)c(Cl)c3)CC2)c1	Granule exo inh 58 | Exocytosis CP01 inactive
CC1C(=O)N(Cc2cn(Cc3ccco3)nn2)CCS(=O)(=O)N1Cc1ccc(-c2ccccc2C(F)(F)F)cc1 (stereo not drawn)	none (no result: MIN6 prolif, Apaf-1 inh, UBC13 inh)
Cc1ccccc1N1C(=O)CC(Sc2nnc(-c3ccccc3)o2)C1=O (stereo not drawn)	Granule exo inh 88 | Exocytosis CP01 inactive
CCOC(=O)c1c(N2CCN(c3ccccc3)CC2)cc(C)nc1C	Granule exo inh 62 | Exocytosis CP01 inactive
O=C1/C(=C\c2ccccc2)CCC/C1=C/c1ccccc1	none (no result: MIN6 prolif, Apaf-1 inh, UBC13 inh)
CC1CCC2(CC1)NC(=O)N(NC(=O)c1cc3ccccc3o1)C2=O (stereo not drawn)	none
Cc1ccc(NC(=O)CSc2nc3ccccc3c(=O)n2CCCN2CCCCC2)cc1Cl	Granule exo inh 79 | Exocytosis CP01 inactive
OCC1(CCOc2ccccc2)CCN(Cc2ccccc2OC(F)F)CC1	none
O=C(c1ccccc1)c1ccc2c(c1)OCCOCCOCCOCCO2	Granule exo inh 72 | Exocytosis CP01 inactive
O=C(c1cc(S(=O)(=O)N2CCOCC2)c(Cl)cc1Cl)N1CCN(S(=O)(=O)c2cccc(F)c2)CC1	Granule exo inh 56 | Exocytosis CP01 inactive
COc1ccccc1-n1c(SCC(=O)NCc2ccc3c(c2)OCO3)nc2cc([N+](=O)[O-])ccc21	Granule exo inh 95 | Exocytosis CP01 inactive
CC(=O)Nc1sc2c(c1C#N)CCCC2	none
CN(c1ccccc1)S(=O)(=O)c1ccc(C(=O)NCCc2ccc(F)cc2)cc1	Granule exo inh 72 | Exocytosis CP01 inactive
O=C(c1cc2cc(Br)ccc2o1)N1CCN(c2ccccc2)CC1	none
O=C(Nc1nnc(CC2=CCCCC2)s1)Nc1ccccc1F	none (no result: Granule exo inh, iPSC survival up, MPTP block)
CCOc1ccc(N=C2SC(C(=O)Nc3ccccc3C#N)C(N)=C2C(=O)Nc2ccc(Cl)cc2)cc1 (stereo not drawn)	none
CCc1cc(=O)oc2cc(OC(C)C(=O)N3CC[C@@]4(O)CCCC[C@H]4C3)ccc12 (stereo partly drawn)	none (no result: MIN6 prolif, Apaf-1 inh, UBC13 inh)
CCOC(=O)c1c(NC(C)=O)sc2c(OCC(O)CN(CC)CC)c(Br)ccc12 (stereo not drawn)	Granule exo inh 68 | Exocytosis CP01 71
O=C1C(=Cc2ccncc2)CCCc2ccccc21	none (no result: MIN6 prolif, Apaf-1 inh, UBC13 inh)
CCOc1ccc(C(=O)CCN2CCCCCC2)cc1	Granule exo inh 101 | Exocytosis CP01 64
O=C(Nc1cccc([N+](=O)[O-])c1)c1ccccc1	none
Cc1ccc2oc(NC3=NC4(CCCC4)C4=C(CCCC4=O)N3)nc2c1	none (no result: MIN6 prolif, Apaf-1 inh, UBC13 inh)
CC(=O)N1c2ccc(C)cc2C(c2ccccc2)CC1C (stereo not drawn)	Granule exo inh 80 | Exocytosis CP01 inactive
COc1ccc(-n2cc(CNCCc3nc(C)cc(C)n3)c(-c3ccccc3Cl)n2)cc1	none
CCOC(=O)C1CCCN(S(=O)(=O)CCNC(=O)c2cccc(OC)c2)C1 (stereo not drawn)	none
CCCCOC(=O)N1CCOCCOCCOCC1	none
O=C(Nc1ccccc1OCc1ccccc1)c1ccccc1Br	none
COc1cccc(C(C(=O)NC2CCCC2)N2CCN(c3cc(C)ccc3C)CC2)c1OC (stereo not drawn)	none (no result: MIN6 prolif, iPSC survival up, Apaf-1 inh, UBC13 inh)
